H69AR inhibit – growth inhibitors of human H69AR lung tumor cells. H69AR lung tumor viability, ATP luminescence, 72 h; active compounds read low. viability, % at 10 µM. 85,000 compounds, 6% hits. AID 598;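 active = viability at or below 40%; inactive = viability above 40%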;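 note: multidrug resistant small cell line overexpressing MRP-1 efflux transporter; 100% = mean luminescence of untreated control wells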
HCT116 PTEN-null – PTEN-deleted cell growth suppression. HCT116 PTEN-null viability, CellTiter-Glo, 60 h; active compounds read low. viability, % at 10 µM. 140,000 compounds, 1.2% hits. AID 827;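 active = viability at or below a set limit, 4 SD under the median of all tested compounds, cut at about 3.7% in these data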;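 note: PTEN knockout HCT116 line with beta catenin targeted HCT116 as companion control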
HUVEC prolif 384 – blocks proliferation of human endothelial cells; HUVEC proliferation, CellTiter-Glo luminescence, 72 h; active compounds read low; viability, % at 10 µM (by protocol); 86,000 compounds, 1.1% hits;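 active = viability at or below 30%; inactive = viability above 30%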;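 note: 100% = median luminescence of DMSO-only cell control wells on each plate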
bCat KO growth – beta-catenin-lacking colon tumor cell growth suppression | viability, % at 10 µM | AID 818 | HCT116 beta-catenin knockout viability, CellTiter-Glo, 60 h; active compounds read low | 140,000 compounds, 1.5% hits;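 active = viability at or under a set limit, the compound median less 4 SD, cut at about 6% in these data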;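 note: 0% = Hyamine 1622 control at 20 µM and 100% = untreated cell control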
Lung fibro prol – blocks proliferation of human lung fibroblasts; LL 47 human lung fibroblast viability, ATP luminescence; active compounds read low; viability, % at 10 µM; 85,000 compounds, 1.1% hits; AID 719;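 active = viability at or below 50% in the single dose screen; inactive = viability above 50%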;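 note: compound exposure lasted 72 h before the ATP readout; 100% = median luminescence of untreated cell-only wells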
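Signal: luminescent ATP detection, CellTiter-Glo; assay system: LL 47 human lung fibroblasts; input: 1,150 cells/well; incubation: overnight cell rest, 72 h compound treatment at 37 °C; measure: % viability versus median cells-only luminescence; medium: IMEM growth medium with 15% fetal bovine serum; dosing: compound addition at 0.1% DMSO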
Starred values were filed as active, the others as inactive; / = no result shown. The full list was thinned out, with hits kept by preference.

SMILES	H69AR inhibit	HCT116 PTEN-null	HUVEC prolif 384	bCat KO growth	Lung fibro prol
COc1ccc(N2CCN(Cc3nc(N)nc(Nc4ccc(C)c(Cl)c4)n3)CC2)cc1	23.0*	1.4*	64.0	0.8*	97.6
CC(/C=C/c1ccc2c(c1)OCO2)=N/NC(=O)c1cccnc1	/	89.8	/	83.9	/
CC1(C)CC(=O)C2=C(C1)OC(/N=C/N1CCOCC1)=C(C#N)C2c1ccccc1 (centres undefined)	55.9	97.3	91.4	96.4	93.3
CCOc1ccc2nc(Nc3nc(CSc4nnnn4-c4ccccc4)cc(=O)[nH]3)nc(C)c2c1	4.5*	62.8	52.7	70.2	96.1
O=c1c2c(nc3cc(-c4ccc(Cl)cc4)[nH]n13)CCS2	/	85.2	/	91.5	/
O=C(CCCn1c(=O)c2ccccc2n(Cc2ccccc2)c1=O)NCc1ccco1	87.8	50.2	73.0	60.6	102.6
COc1cccc(CN2C(=O)C3(C(C#N)=C(N)OC4=C3C(=O)CCC4)c3ccccc32)c1 (centres undefined)	18.9*	14.7	4.0*	18.4	20.4*
CCOC(=O)/C=c1\s/c(=C\c2ccc3c(c2)OCCO3)c(=O)n1CC(=O)NCC1CCCO1 (centres undefined)	86.1	84.8	91.2	82.2	102.9
Nc1nnnn1/N=C/c1cccc(Oc2ccccc2)c1	93.4	80.0	98.0	70.8	93.9
CCOC(=O)c1c(C)n(C)c2cc(Br)c(C)cc12	97.2	95.2	98.4	90.5	99.2
O=C(Nc1ccc(Cl)c(Cl)c1)Nc1ccc(N2CCCC2)c(S(=O)(=O)Nc2ccccc2Cl)c1	/	1.4*	/	1.6*	/
CC1(C)CC(=O)C2=C(C1)Oc1nc3ccccc3cc1C2C(C#N)C#N (centres undefined)	1.6*	6.2	50.0	8.6	16.8*
Cc1sc2nc(SCC(=O)c3cccs3)n(Cc3ccco3)c(=O)c2c1C	58.7	72.9	23.8*	80.9	83.7
Cc1cc(NC(=O)CC2CCCC2)n(-c2nc3ccccc3[nH]2)n1	28.7*	15.2	59.3	13.9	/
CCN(CC)c1nc(-c2cccc(OC)c2O)nc2ccccc12	55.3	70.8	82.9	78.5	86.9
Cc1ccc(C(=O)N/N=C/c2ccc([N+](=O)[O-])s2)cc1	20.3*	1.3*	36.4	1.9*	49.1*
Cc1ccc(C(C(=O)NC2CCCC2)N(Cc2cccs2)C(=O)c2csnn2)o1 (centres undefined)	80.6	96.5	103.7	93.7	100.5
CCCS(=O)(=O)c1c(S(=O)(=O)CCC)c2cc(CC)ccn2c1C(=O)OC	24.2*	80.5	102.5	83.6	91.1
COc1ccc(OCCSc2nnc(C)n2-c2ccccc2)cc1	32.3*	95.9	86.1	78.9	100.5
COc1ccc(C(=O)c2ccc(OC)cc2O)c(O)c1	32.0*	86.1	90.2	64.1	88.7
C=CCSc1nc2ccccc2n1C(=O)/C=C/c1ccc(OC)c(OC)c1	/	1.8*	/	1.8*	/
CCN(CC)c1ccc2cc(C(C)=O)c(=O)oc2c1	89.1	103.4	106.9	100.6	99.4
O=C(CSc1nnc(COc2ccc(Cl)cc2)o1)N1c2ccccc2CCc2ccccc21	9.1*	38.4	92.5	29.5	61.5
CCOC(=O)c1nnc(-c2ccc(C)cc2)nc1Sc1ccccc1Cl	24.9*	27.3	68.8	37.8	83.6
COC(=O)c1[nH]c2cc(OC)ccc2c1NC(=O)CN1CCN(c2cccc(C)c2)C(C)C1 (centres undefined)	15.0*	34.5	53.1	51.0	98.0
SMILES	H69AR inhibit	HCT116 PTEN-null	HUVEC prolif 384	bCat KO growth	Lung fibro prol
CCc1nnc(NC(=O)CSc2nnc(-c3ccccc3NC(=O)c3ccccc3)o2)s1	30.1*	23.1	86.6	30.1	58.6
Cc1occc1C(=O)NNC(=O)c1ccccc1Br	/	95.5	/	94.1	/
N#Cc1c(NC(=O)CSc2nnc(-c3ccccc3O)n2-c2ccccc2)sc2c1CCCC2	48.7	56.5	86.6	59.0	99.0
COc1ccc([N+](=O)[O-])cc1C1NN=C(c2ccccc2O)S1 (centres undefined)	27.5*	68.5	74.0	72.4	61.4
CCOC(CNc1c([N+](=O)[O-])c(=O)n(C)c(=O)n1C)OCC	/	94.4	/	94.1	/
COc1cccc(C2C=C(c3ccc(Br)s3)Nc3ncnn32)c1OC (centres undefined)	42.6	92.7	110.4	81.5	93.2
CCC(=O)OCCNc1cc(SCCC(=O)OC)c2nonc2c1[N+](=O)[O-]	/	67.4	/	67.4	/
CCc1ccc(C2=NNC(=Nc3cccc(S(=O)(=O)N(C)C)c3)SC2)cc1	/	3.9	/	3.9*	/
Oc1cccc(Nc2nc(NCC3CCCO3)c3ccccc3n2)c1 (centres undefined)	104.2	3.4*	85.2	1.9*	89.9
O=C(Nc1nc2c(s1)CCCC2)C1COc2ccccc2O1 (centres undefined)	86.5	76.0	94.4	77.3	95.7
CCCCOc1ccccc1NC(=O)CC1Nc2ccccc2NC1=O (centres undefined)	40.0*	/	86.3	/	97.7
CN(C)CCC(=O)c1ccc(Cl)cc1	18.8*	107.9	88.7	92.7	91.1
CCOC(=O)c1c(NC(=O)CSc2n[nH]c(-c3ccco3)n2)sc(C)c1C	79.8	97.3	88.8	87.2	95.9
CC(=O)NC(Cc1c[nH]c2ccccc12)C(=O)OCC(=O)Nc1cc(C)on1 (centres undefined)	82.2	81.0	101.7	81.5	94.7
CC(=O)Oc1ccc(N(C(C)=O)S(=O)(=O)c2cccs2)c2ccccc12	1.4*	77.8	4.0*	70.0	111.7
COc1cc(Cl)c(C)cc1NC(=O)c1cc(S(=O)(=O)N(C)C)ccc1N1CCCC1	/	56.7	/	66.9	/
COc1ccc2oc(C(=O)c3ccccc3)c(NC(=O)CN3CCN(C)CC3)c2c1	0.7*	1.6*	32.0	1.4*	53.8
COC(=O)C(C(=O)OC)C(C[N+](=O)[O-])c1ccc(OC)c(OC)c1 (centres undefined)	/	83.5	/	65.2	/
N#Cc1c(NC(=O)CSc2nc(N)cc(=O)[nH]2)sc2c1CCCCCC2	79.3	77.5	94.7	60.0	87.6
COc1cc(/C=C/C(=O)NCCN2CCOCC2)cc(OC)c1OC	/	101.4	/	87.8	/
Cc1cc(NC(=O)CN2CC(C)OC(C)C2)n(-c2nc3ccccc3s2)n1 (centres undefined)	42.6	90.9	90.0	90.3	89.5
Cc1cccnc1NC(=O)c1ccc([N+](=O)[O-])o1	/	45.1	/	55.7	/
N=c1c(-c2nc3ccccc3[nH]2)cc(C(=O)c2cccs2)nn1-c1ccccc1	5.4*	54.1	69.7	46.9	85.8
CSc1cc(-c2ccccc2)n(Cc2ccc(Cl)cc2Cl)c(=O)c1C#N	35.8*	102.2	92.5	95.6	94.2
O=C(N/N=C/c1ccc2c(c1)OCO2)C(O)c1ccccc1 (centres undefined)	/	95.3	/	82.6	/
SMILES	H69AR inhibit	HCT116 PTEN-null	HUVEC prolif 384	bCat KO growth	Lung fibro prol
CCOC(=O)c1c2c(n(C)c1COC)C(=O)C(=O)c1ccc(Br)cc1-2	1.5*	/	2.1*	/	2.2*
N#Cc1cc2c(nc1SCC(=O)Nc1sc3c(c1C#N)CCC3)CCCCCC2	10.6*	52.1	76.6	50.4	75.2
CCN(CC(=O)NC(c1ccccc1)c1ccccc1)Cc1nc2ccccc2c(=O)[nH]1	53.4	83.7	87.6	80.5	99.0
CCN(c1cccc(C(F)(F)F)c1)S(=O)(=O)c1ccc2c(c1)CCN2C(C)=O	17.5*	67.5	89.3	73.9	90.0
O=C1c2ccccc2C(=O)c2c1cccc2N1CCOCC1	/	67.3	/	83.9	/
O=c1cc(CNc2ccc(Br)cc2)nc2sccn12	/	82.8	/	86.5	/

Source: PubChem
